Assay results: PMC11439047 (Nature Communications, 2024)
Substitutions are numbered along the chain they refer to.

Key:
P2X1 receptor K140A = biological target: T1, P2X1 receptor K140A (Homo sapiens, UniProt P51575, K140A); assay: Saturation radioligand binding with [3H]-α,β-methylene ATP
T1 sequence (P51575 1-399 K140A): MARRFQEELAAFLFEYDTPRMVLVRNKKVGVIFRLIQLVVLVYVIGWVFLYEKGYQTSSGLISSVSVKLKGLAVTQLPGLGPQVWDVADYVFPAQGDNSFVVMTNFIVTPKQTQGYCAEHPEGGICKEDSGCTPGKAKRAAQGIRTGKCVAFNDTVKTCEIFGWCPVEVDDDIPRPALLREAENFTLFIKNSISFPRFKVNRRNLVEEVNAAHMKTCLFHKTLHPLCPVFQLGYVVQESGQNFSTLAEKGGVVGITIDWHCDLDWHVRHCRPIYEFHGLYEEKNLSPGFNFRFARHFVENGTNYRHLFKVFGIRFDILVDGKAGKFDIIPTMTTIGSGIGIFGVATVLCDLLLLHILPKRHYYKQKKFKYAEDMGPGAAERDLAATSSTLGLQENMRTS
Summary of the method: (§1)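 Whole HEK293 Flp-In T-REx cells stably expressing receptor, tetracycline-induced (150 ng/ml, 2 days), 15,000 cells/well, washed in HEPES binding buffer pH 7.4 with Ca2+/Mg2+. Increasing [3H]-α,β-methylene ATP added, 3 h room temperature with gentle agitation; non-specific binding with 10 μM ATP. Ice-cold 0.9% NaCl washes, scintillation counting (CCPM). Specific binding fitted one-site; values above 300 nM termed not defined.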

P2X1 receptor R292A = biological target: T2, P2X1 receptor R292A (Homo sapiens, UniProt P51575, R292A); assay: as above
T2 sequence (P51575 1-399 R292A): T1 sequence (P51575 1-399 K140A) with A140K, R292A
Summary of the method: as §1

P2X1 receptor M214A = biological target: T3, P2X1 receptor M214A (Homo sapiens, UniProt P51575, M214A); assay: Saturation radioligand binding with [3H]-α,β-methylene ATP
T3 sequence (P51575 1-399 M214A): T1 sequence (P51575 1-399 K140A) with A140K, M214A

P2X1 receptor R139P = biological target: T4, P2X1 receptor R139P (Homo sapiens, UniProt P51575, R139P); assay: Calcium ion influx assay; format: cell-based; settings: maximal α,β-methylene ATP
T4 sequence (P51575 1-399 R139P): T1 sequence (P51575 1-399 K140A) with R139P, A140K

P2X1 receptor R139A = biological target: T5, P2X1 receptor R139A (Homo sapiens, UniProt P51575, R139A); assay: Calcium ion influx assay; format: cell-based
T5 sequence (P51575 1-399 R139A): T1 sequence (P51575 1-399 K140A) with R139A, A140K

binding affinity compared to WT-P2X1 (P2X1 receptor K140A): comparable to that of WT-P2X1 | binding affinity compared to WT-P2X1 (P2X1 receptor R292A): reduced | fold decrease in potency compared to WT-P2X1 (P2X1 receptor R139A): 3.5 fold
Structure (SMILES): Nc1ncnc2c1ncn2[C@@H]1O[C@H](COP(=O)(O)CP(=O)(O)OP(=O)(O)O)[C@@H](O)[C@H]1O [α,β-methylene ATP]
binding affinity compared to WT-P2X1 (P2X1 receptor M214A): beyond the threshold that could be accurately measured | desensitisation rate compared to WT-P2X1 (P2X1 receptor R139P): significantly slowed the desensitisation rate | desensitisation rate compared to WT-P2X1 (P2X1 receptor R139A; maximal α,β-methylene ATP): significantly slowed the desensitisation rate
